SMARCA2 act = SMARCA2 (BRM) function activators, primary screen, cell-based, luminescence, high throughput | MG213 cells, MMTV-luciferase reporter, dexamethasone, overnight | activation, % at 9.1 µM | 1% of 370,000 active; in the data active = activation above about 7.8%
GalR3 antagonist = GalR3 antagonists in HEK293 cells, primary screen, cell-based, fluorescence readout. Galanin receptor type 3 (Homo sapiens), O60755. HEK293 GalR3-CNG cAMP membrane potential fluorescence; galR3 body fused to GalR1 C-terminus. inhibition, % at 3 µM. 0.44% of 360,000 active;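 active = inhibition above the screen-wide average plus 3 SD, cut at about 13% in these data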;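 note: forskolin and galanin both at EC90 stimulate the cells; cAMP rise reported by CNG channel membrane potential dye signal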
Target sequence (O60755 1-299 limits assumed): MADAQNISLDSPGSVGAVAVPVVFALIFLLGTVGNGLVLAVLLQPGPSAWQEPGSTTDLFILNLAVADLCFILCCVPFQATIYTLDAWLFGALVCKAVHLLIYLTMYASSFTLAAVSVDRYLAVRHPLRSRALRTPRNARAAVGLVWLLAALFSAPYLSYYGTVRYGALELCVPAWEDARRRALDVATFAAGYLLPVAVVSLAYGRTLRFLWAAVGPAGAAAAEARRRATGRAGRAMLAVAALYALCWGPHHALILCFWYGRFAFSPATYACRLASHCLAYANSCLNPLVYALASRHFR
COUP-TFII inh = NR2F2 transcriptional activity inhibitors, primary screen, cell-based, luciferase reporter, HEK293T, luminescence. COUP transcription factor 2 (Homo sapiens), P24468. HEK293T NGFI-A luciferase reporter. inhibition, % at 8.6 µM. 0.7% of 370,000 active;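 active = inhibition above a per-plate cutoff, mean inhibition of test wells between control levels plus 3 SD, cut at about 38% in these data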;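 note: cells cotransfected with COUP-TFII expression vector driving the NGFI-A reporter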
NR2E3 ag-1 = inhibitors of NR2E3-RetCOR corepressor binding, primary screen, NR2E3 agonist project, biochemical, TR-FRET, GST-NR2E3, biotin-RetCOR | Photoreceptor-specific nuclear receptor (Homo sapiens), Q9Y5X4 | 1536-well | inhibition of corepressor binding, % at 4.78 µM | 0.12% of 320,000 active;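 active = percent inhibition above the cutoff of mean plus 3 SD of all tested compounds, set per screening campaign, cut at about 20% in these data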
Target sequence (Q9Y5X4 whole entry, looked up): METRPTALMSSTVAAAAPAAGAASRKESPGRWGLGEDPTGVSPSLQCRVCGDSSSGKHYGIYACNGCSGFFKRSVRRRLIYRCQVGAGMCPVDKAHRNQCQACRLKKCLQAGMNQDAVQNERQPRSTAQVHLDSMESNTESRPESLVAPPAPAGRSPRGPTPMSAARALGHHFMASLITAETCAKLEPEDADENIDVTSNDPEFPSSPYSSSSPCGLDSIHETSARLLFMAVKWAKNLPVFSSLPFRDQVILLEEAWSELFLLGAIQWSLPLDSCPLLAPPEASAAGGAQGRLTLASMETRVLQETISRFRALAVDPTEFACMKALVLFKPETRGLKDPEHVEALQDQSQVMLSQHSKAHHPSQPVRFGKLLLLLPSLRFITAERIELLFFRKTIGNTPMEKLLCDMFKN
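Format: 1536-well format; test system: GST-NR2E3 and biotin-RetCOR proteins; read-out basis: percent inhibition of TR-FRET ratio; timing: 5 h incubation at 4 °C; detection: time-resolved FRET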
NR2E3 ag-2 = NR2E3 agonists in two-hybrid cells, primary screen, cell-based, luminescence, CHO-S, Gal4-NCOR/VP16-NR2E3; Photoreceptor-specific nuclear receptor (Homo sapiens), Q9Y5X4; luciferase; inhibition of corepressor binding, % at 3.98 µM; 0.35% of 360,000 active;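 active = inhibition above the mean of all tested compounds plus 3 SD, cut at about 70% in these data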;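 note: higher means lower luciferase signal from less NR2E3 corepressor binding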
SMARCA2 conf = SMARCA2 (BRM) function activators, confirmation, cell-based, luminescence, triplicate. shares compounds with SMARCA2 act. activation, % at 9.1 µM. 30% of 3,500 active. MG213 cells, MMTV-luciferase with dexamethasone, overnight; MG213 cells expressing E1A, Rb sequestered; DMSO wells 0%, reference activator 100%;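 active = activation above its plate's cutoff, the mean activation of tested wells plus 3 SD, cut at about 7.9% in these data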
GAL4-VP16 Luc = GAL4-VP16 luciferase reporter activation, counter-screen for SMARCA2 (BRM) activator project, cell-based, pG5luc, luminescence, high throughput | shares compounds with SMARCA2 act | HEK293 GAL4-VP16 pG5luc reporter; scaled: DMSO wells 0%, SAHA wells 100% | activation, % at 9.1 µM | 41% of 3,500 active | AID 686939, 2013;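 active = activation above the solvent-only control well mean plus 3 SD, averaged across control plates, cut at about 5.2% in these data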
Of the large screens only hits and unclear results are named; the others gave an inactive call (follow-up assays come after a bar, where shown). Most compounds without a hit are left out; they make up all but 2.2% or so of the library.

Clc1ccc(C2=NN(c3ccccc3)C(c3ccco3)C2)cc1 (stereo not drawn)	none
Cc1ccc(NC(=O)C2C(C(=O)O)C3C=CC2C32CC2)cc1 (stereo not drawn)	SMARCA2 act 9.8 | SMARCA2 conf inactive | GAL4-VP16 Luc inactive
Cc1cc(C(=O)N(C)Cc2ccc(Br)cc2)no1	none
C=CCN(C)C(C#CCCCC)c1ccccc1 (stereo not drawn)	none (no result: SMARCA2 act, GalR3 antagonist, NR2E3 ag-1, NR2E3 ag-2)
CS/C(=N\NC(N)=O)c1ccccc1	none
C=CCN1C(C(=O)OC)CN(Cc2cn(Cc3ccc(Cl)cc3)nn2)CCS1(=O)=O (stereo not drawn)	SMARCA2 act 8.5 (no result: GalR3 antagonist, NR2E3 ag-1, NR2E3 ag-2) | SMARCA2 conf inactive | GAL4-VP16 Luc inactive
CC(=O)Nc1ccc2c(c1)nc1n2CCSC1	none
O=C1CC(c2cccs2)Sc2nc3ccccc3n21 (stereo not drawn)	none
Cc1ccc(S(=O)(=O)N2CCCC(C(=O)NCc3ccco3)C2)cc1 (stereo not drawn)	SMARCA2 act 10 (no result: GalR3 antagonist, NR2E3 ag-1, NR2E3 ag-2) | SMARCA2 conf inactive | GAL4-VP16 Luc inactive
Cc1cc(C)cc(NC(=O)N2CCC(c3nc4ccc(Cl)cc4[nH]3)CC2)c1	none (no result: GalR3 antagonist, NR2E3 ag-1, NR2E3 ag-2)
COc1cccc(C(=O)O/N=C(\N)CS(=O)(=O)c2ccccc2)c1	SMARCA2 act 12 | SMARCA2 conf inactive | GAL4-VP16 Luc inactive
Cn1c(N)c(C(=O)COC(=O)C2Cc3ccccc3CN2S(C)(=O)=O)c(=O)n(C)c1=O (stereo not drawn)	SMARCA2 act 8.4 (no result: NR2E3 ag-1) | SMARCA2 conf inactive | GAL4-VP16 Luc inactive
COc1ccc(N2CCN(C(=O)c3cc(=O)c4ccc(C)cc4o3)CC2)cc1	SMARCA2 act 12 | SMARCA2 conf inactive | GAL4-VP16 Luc inactive
O=C(NC(=S)Nc1cccc(O)c1)C1CCCCC1	SMARCA2 act 8.2 (no result: NR2E3 ag-1) | SMARCA2 conf inactive | GAL4-VP16 Luc 6.2
Cc1ccc(OCc2nnc(SCC(=O)Nc3ccc(S(N)(=O)=O)cc3)n2-c2ccc(Cl)cc2)cc1	none (no result: GalR3 antagonist, NR2E3 ag-1, NR2E3 ag-2)
CCn1c(SCc2nc3ccccc3s2)nc2cc(S(=O)(=O)N3CCOCC3)ccc21	SMARCA2 act 10 | SMARCA2 conf inactive | GAL4-VP16 Luc inactive
C/C(=N\NC(=O)Cc1c(C)[nH][nH]c1=O)c1ccc(Cl)c(Cl)c1	SMARCA2 act 8.0 | SMARCA2 conf inactive | GAL4-VP16 Luc inactive
Cc1ccc(NC(=O)CN2C(=O)CCSc3ccccc32)cc1C	none (no result: GalR3 antagonist, NR2E3 ag-1, NR2E3 ag-2)
CC1CCN(c2ccc(C(=O)O)cc2NS(=O)(=O)c2ccccc2)CC1	none (no result: GalR3 antagonist, NR2E3 ag-1, NR2E3 ag-2)
Nc1c(Cl)cc(C2=NCCn3c2c2ccc([N+](=O)[O-])cc2[n+]3[O-])cc1Cl	none
COc1ccc(-c2nc3ccc(C)cn3c2NCc2ccc3c(c2)OCO3)cc1	none
O=C(Nc1nc(-c2cc3ccccc3oc2=O)cs1)c1ccco1	SMARCA2 act 17 | SMARCA2 conf inactive | GAL4-VP16 Luc inactive
COc1ccc(C2CC(c3ccc(OC)c(OC)c3)=NN2C(=O)c2ccccc2)cc1 (stereo not drawn)	SMARCA2 act 13 | SMARCA2 conf 13 | GAL4-VP16 Luc inactive
CCc1ccc(NC(=O)CCCn2nc(CC)n3c(cc4occc43)c2=O)cc1	SMARCA2 act 9.6 | SMARCA2 conf inactive | GAL4-VP16 Luc inactive
COc1ccc(/C=N/Nc2cc(C)nc3ccccc23)cc1	none
C=CCN1C(=O)[C@@H](CC(=O)N2CCOCC2)[C@]2(C(=O)OCC)CCCCC/C=C/12	none (no result: GalR3 antagonist, NR2E3 ag-1, NR2E3 ag-2)
CC(C)(C)OC(=O)N/N=C/c1ccc(Br)cc1	SMARCA2 act 8.2 | SMARCA2 conf 8.3 | GAL4-VP16 Luc 10
NC(=NCc1ccccc1)NC(=O)c1nc(Cl)c(N)nc1N	none
CC(=O)NC(C)C(=O)N1CCCC1C(=O)N1CCCC1C(=O)NC(C)C(=O)NC1C(=O)NC(CC(C)C)C(=O)NC2CCCCNC(=O)CCC(C(=O)NC(Cc3ccc(O)cc3)C(=O)O)NC(=O)C3CCC(=O)OCC(NC(=O)C4CCCN4C(=O)C(Cc4c[nH]c5ccccc45)NC2=O)C(=O)NC(CC(=O)OC1C)C(=O)NC(Cc1c[nH]c2ccccc12)C(=O)N3 (stereo not drawn)	none (no result: GalR3 antagonist, NR2E3 ag-1, NR2E3 ag-2)
O=C(C1CC1)N1CCc2cc(Br)c(S(=O)(=O)NCCCN3CCCCC3)cc21	none (no result: GalR3 antagonist, NR2E3 ag-1, NR2E3 ag-2)
O=C(/C=C/c1ccc(S(=O)(=O)N2CCOCC2)cc1)Nc1cc(F)ccc1F	SMARCA2 act 9.0 (no result: NR2E3 ag-1) | SMARCA2 conf inactive | GAL4-VP16 Luc inactive
CC1CCC2(CCC(=O)N2C[C@@H](O)c2ccccc2)CC1 (stereo partly drawn)	none (no result: SMARCA2 act, GalR3 antagonist, NR2E3 ag-1, NR2E3 ag-2)
CCc1noc2cc(-c3ccccc3)n(C)c(=O)c12	SMARCA2 act 9.7 (no result: NR2E3 ag-1, NR2E3 ag-2) | SMARCA2 conf 14 | GAL4-VP16 Luc 6.8
Cn1c(N=Nc2ccccc2)nc2ccccc21	none
Cc1ccc(S(=O)(=O)/N=C(/c2ccccc2)N2CCOCC2)cc1	SMARCA2 act 8.2 | SMARCA2 conf inactive | GAL4-VP16 Luc inactive
COc1ccc(NC(=O)c2ccc(NC(=O)c3ccncc3)cc2)cc1	none
O=C(CCl)NC1CCCCN(Cc2ccc(OC(F)(F)F)cc2)C1=O (stereo not drawn)	none (no result: GalR3 antagonist, NR2E3 ag-1, NR2E3 ag-2)
COC(=O)c1ccc(NCc2cc(O)ccc2O)cc1O	SMARCA2 act 8.5 (no result: NR2E3 ag-1) | SMARCA2 conf inactive | GAL4-VP16 Luc inactive
O=S1(=O)C=CCN1Cc1cn(Cc2cccc(Cl)c2)nn1	none (no result: GalR3 antagonist, NR2E3 ag-1, NR2E3 ag-2)
C/C(=N\NC(=S)Nc1ccccc1)C1Cc2ccccc2C(=O)O1 (stereo not drawn)	SMARCA2 act 8.3 | SMARCA2 conf inactive | GAL4-VP16 Luc inactive
COc1cccc(N2CCN(C(=O)COc3cc(=O)n(C)c4ccccc34)CC2)c1	none (no result: GalR3 antagonist, NR2E3 ag-1, NR2E3 ag-2)
CN(C(=O)c1cc2c(=O)n3ccccc3nc2n1C)C1CCCCC1	SMARCA2 act 8.0 | SMARCA2 conf inactive | GAL4-VP16 Luc 14
O=C(NCCC1=CCCCC1)c1ccc2c(c1)N(Cc1ccccc1)C(=O)CS2	none
O=Cc1c(-c2ccc(F)cc2)nc2ccccn12	none
C/C(C=NNC(=O)CSc1nc2ccccc2n1C)=C\c1ccccc1	none (no result: GalR3 antagonist, NR2E3 ag-1, NR2E3 ag-2)
CCOCCCNC(=O)c1cccc(OC2CCN(S(C)(=O)=O)CC2)c1	SMARCA2 act 8.3 | SMARCA2 conf inactive | GAL4-VP16 Luc 10
CC1CCc2c(sc(/N=C/c3cccnc3)c2C(N)=O)C1 (stereo not drawn)	none
C=CCOc1ccc(/C=N/Nc2ccccn2)cc1OC	SMARCA2 act 9.0 | SMARCA2 conf 9.2 | GAL4-VP16 Luc 11
NC(=O)c1ccc(N=Cc2ccc([N+](=O)[O-])s2)cc1	SMARCA2 act 8.9 | SMARCA2 conf inactive | GAL4-VP16 Luc inactive

Assay outcomes (PubChem BioAssay)
